This data set deals with MS2 coat protein. In words: apparent Kd, MS2 coat protein; higher = weaker binding; RNA-MaP array; FMN 200 µM where present. An outline of the steps: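 Designs were transcribed by stalled E. coli RNA polymerase on Illumina sequencing-chip clusters. They were titrated with SNAP-549-labelled MS2 coat protein from 0.7 or 1.5 nM, doubling to 3 µM, in 100 mM Tris-HCl pH 7.5, 80 mM KCl, 4 mM MgCl2, BSA, DTT, yeast tRNA and Tween-20, without and then with constant ligand. The apparent Kd is the median of filtered per-cluster fits after normalisation of green signal to red-channel RNA signal and control-cluster median Fmax.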

Setting [1] is: designed as: OFF switch for flavin mononucleotide, no ligand.
The mark [2] stands for this setting: ligand present: flavin mononucleotide, designed as: OFF switch for flavin mononucleotide.
[3] abbreviates: designed as: ON switch for flavin mononucleotide, no ligand.
Setting [4] is: ligand present: flavin mononucleotide, designed as: ON switch for flavin mononucleotide.

What is called apparent Kd is a dissociation constant that holds for the conditions of the assay. With “UUAUACAUGAGGAUCUCCCAUGACAUGAGGAUCACCCAUGUGCAGGAUAUACGUGUUAUAAUAUAGUAGAAGGGCAGUCUAUAU”, the “apparent Kd” value under setting [1] came to 36.8 nM and the “apparent Kd” value under setting [2] is 104 nM.
As to “GUAGCAUUAUAAGGAUAUUCAUACCGGAAACGGACAUGAGGAUCACCCAUGUGGCGAAAGCCUUGGGAGAAGGUAUUGUGCUAC”, the “apparent Kd” value was 402 nM under setting [3] and 24.6 nM under setting [4].
On to “GGUGUGAGGCAGGAUAUGCUAUAUGUAAGUAAUGCAGAAGGGUCUACAUGAGGAUCACCCAUGUGUGCGGUAGA”, for which the “apparent Kd” value is 105 nM under setting [1] and 311 nM under setting [2].
The like results for “GGUCAGCUAGGAUAUACAUGAGGAUCACCCAUGUACUGACCCAUGCGGGAGUCCGCAUGUAGAAGGAGCAAAAU” were, in that order, 20.9 nM and 22.6 nM.
Regarding “AAAACAUGAGGAUCACCCAUGUAAAGAUCGGUUAAUAAAAGUGAGGAUAUACUAAAUUUUAUAUAGUAGAAGGCACUGGGUACA”, the “apparent Kd” value runs as follows: under setting [3], 22.9 nM; under setting [4], 30.1 nM.
With “GGAUGACAAAGUCAUCCAAUUCGAACAUGAGGAUCACCCAUGUAGGAUAUGGUACUCAAAGAGUACCAGAAGGACAUGUGCUUU”, the “apparent Kd” value was determined as 38.1 nM under setting [1] and 145 nM under setting [2].
The like results for “GCGGGAGGAGGAUAUACAAUCGUGUGACCCGGACCCUAUGGACAUGAGGAUCACCCAUGUAGAAGGUUUCCCUU” were, in that order, 112 nM and 568 nM.
“UUGGACGUCGUAGGAUAUGUAGGAUACUCCUACAUGAGGAUCACCCAUGUUGACAUGGAGGACGGACAGAAGGACGGUGUCCAU”: the “apparent Kd” value under setting [3] came to 60.5 nM and the “apparent Kd” value under setting [4] was determined as 5.72 nM.
Consider “UUCCGGCGUGUAGGAUAUGGAUCCGAUUAGGAUCCAGAAGGACAUGAGGAUCACCCAUGUACAUGUAAACAGUCAUCACCGGAC”, for which the “apparent Kd” value by setting is: under setting [1], 9.63 nM; under setting [2], 87.3 nM.
“GUACUGAAGCUUUGCUUUAGUCGUACAUGAGGAUCACCCAUGUAGGAUAUGGUAAGCUUUGCUUACUAGAAGGAUAGAGUGAUC”: the “apparent Kd” value runs as follows: under setting [1], 119 nM; under setting [2], 50.2 nM.
The like results for “GCACCAAGAGGAUAUACCGAGGUCAUCUACUUUGCAUAGCGACAUGAGGAUCACCCAUGUAGAAGGUUUGUCGU” were, in that order, 95.4 nM and 80.6 nM.
For “GGACGUCAGAUUAACAUGAGGAUCACCCAUGUCUUUUGACAUGAGGAUAUGCAACCUAAUUGGUUGCAGAAGGCAUGGACGUCC”, the “apparent Kd” value under setting [3] amounted to 917 nM and the “apparent Kd” value under setting [4] came to 85.2 nM.
With “AUCAGCUCGUCAGGAUAUACAUCACUGCUUCGGCAGUGUGGUAAGGUCACAUGAGGAUCACCCAUGUAGAAGGGACGAGCUGAU”, the “apparent Kd” value by setting is: under setting [1], 8.48 nM; under setting [2], 106 nM.
In the case of “GAAUGAAAGCAGAAGGCCGCACAUGAGGAUCACCCAUGUGAAAACAGAUGGAGGAUAUGCGAACGUUCGCUUUGAAAAGUAAAG”, the “apparent Kd” value is 13.5 nM under setting [3] and 6.35 nM under setting [4].
For the sequence “AAUUUACAGGGAGGAUAUACAUGAGGAUCACCCAUGUAAUCAUAUGAUAUUUUUUUUGUAUGAGUGUAGAAGGCCCAAAUACCA”, the “apparent Kd” value is, setting by setting: under setting [1], 11.5 nM; under setting [2], 13 nM.
With “CGUGUCAUCGAGAAGGCCUCAACAUGAGGAUCACCCAUGUUGUAAUAUGGGAGGAUAUCGAUGAUACAGCUACGUUUCGUAGCC”, the “apparent Kd” value worked out at 19.5 nM under setting [3] and 6.48 nM under setting [4].
In the same order, the values of “AAAAUCAAUUGAGGAUAUUCAUACACUACAUACGGAGAAGGCAAACAAUCAUGAGGACAUGAGGAUCACCCAUGUUGUGACCAU” are 22.3 nM and 16.3 nM.
On to “GUUUAGUGAGGAUAUGCGGCAUCGAUCGAGCGCGGUCGGCUACAGAAGGCACAUGAGGAUCACCCAUGUUUCUC”, for which the “apparent Kd” value turned out to be 41 nM under setting [1] and 278 nM under setting [2].
In the same order, the values of “UUAUACGUUGAGGAUAUGCGACUUUGUAUAGUUGUAGAAGGCGAUACAUGAGGAUCACCCAUGUUUAUGGGCAU” are 323 nM and 554 nM.
The like results for “GCCGAAAGUGUGAGGAUAUACCUAUGGAUACAUAGGUAGAAGGCACAUGAGGAUCACCCAUGUUCCUAAACGGC” were, in that order, 80.2 nM and 421 nM.
As to “GGACGUCGGAUAAACAUGAGGAUCACCCAUGUAACUAGACAUGAGGAUAUGGAUUCUAAUUGGAUCCAGAAGGUAUCGACGUCC”, the “apparent Kd” value runs as follows: under setting [3], 193 nM; under setting [4], 211 nM.
Take “GUGGUCUCCGCAGGAUAUGGCUCGGGCACGACACCAGAAGGGCGGACAUGAGGAUCACCCAUGUUCGCGGGUGGGUCCUAAGGA”: the “apparent Kd” value amounted to 6.39 nM under setting [1] and 7.49 nM under setting [2].
Consider “UAAAUACAUGAGGAUCACCCAUGUCAAAAGACAUGAGGAUAUGUACAGACUUCGGUCUGUACAGAAGGCAUGAAAA”, for which the “apparent Kd” value was 680 nM under setting [3] and 55.4 nM under setting [4].
On to “GAGGACUGUGCAGGAUAUACAUGAGGAUCACCCAUGUAGGUCGGUUCGAAAGUAGAAGGGCACGAUUGUCGAUAGCACGCGUGA”, for which the “apparent Kd” value by setting is: under setting [1], 97.5 nM; under setting [2], 39.2 nM.
